For assay [1], the system named is Rattus norvegicus. In words: Dose required to inhibit the food intake by 50% in rats at a dose of 320 ug/kg ip. Type of assay: functional. The method in brief: (§1)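 Male Sprague–Dawley rats (200–250 g), meal-fed. "1-2-1": trained 4–5 days on two 1-h meals 2 h apart; ip dosing 15 min before first meal, n=5–6. "Overnight fasted": n=5–7, ip vehicle or drug, food offered 1 h. Intake as % of saline control over first hour; t-test vs control; ED50 by log-probit.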

The target in assay [2] is T1, Gastrin/cholecystokinin type B receptor (Bos taurus, UniProt P79266).
T1 sequence (P79266 whole entry): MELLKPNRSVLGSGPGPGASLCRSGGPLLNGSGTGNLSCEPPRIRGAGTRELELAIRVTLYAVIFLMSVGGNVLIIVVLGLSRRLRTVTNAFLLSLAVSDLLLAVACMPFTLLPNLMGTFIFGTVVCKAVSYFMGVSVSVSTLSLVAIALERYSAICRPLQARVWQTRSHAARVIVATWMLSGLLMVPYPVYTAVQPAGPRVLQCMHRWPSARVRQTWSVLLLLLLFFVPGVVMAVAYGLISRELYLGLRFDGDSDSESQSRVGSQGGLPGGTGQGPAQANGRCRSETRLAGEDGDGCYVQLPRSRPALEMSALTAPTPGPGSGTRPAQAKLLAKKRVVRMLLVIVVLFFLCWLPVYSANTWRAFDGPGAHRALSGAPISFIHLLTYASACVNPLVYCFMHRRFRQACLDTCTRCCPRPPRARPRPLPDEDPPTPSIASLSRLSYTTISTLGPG
In words: Concentration inhibiting [3H]propionyl-CCK-8 binding to cholecystokinin type B receptor of bovine striatum. The format is tissue-based. The method in brief:
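CCK-B binding used solubilized bovine striatal membranes and [3H]propanoyl-CCK-8 displacement. Nonspecific binding was taken with 1 μM native CCK-8 and subtracted. IC50, the concentration giving 50% inhibition of total specific binding, was obtained by log-probit analysis. Actives were confirmed in duplicate experiments.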

Assay [3] addresses T2, Cholecystokinin receptor type A (Rattus norvegicus, UniProt P30551).
T2 sequence (P30551 whole entry): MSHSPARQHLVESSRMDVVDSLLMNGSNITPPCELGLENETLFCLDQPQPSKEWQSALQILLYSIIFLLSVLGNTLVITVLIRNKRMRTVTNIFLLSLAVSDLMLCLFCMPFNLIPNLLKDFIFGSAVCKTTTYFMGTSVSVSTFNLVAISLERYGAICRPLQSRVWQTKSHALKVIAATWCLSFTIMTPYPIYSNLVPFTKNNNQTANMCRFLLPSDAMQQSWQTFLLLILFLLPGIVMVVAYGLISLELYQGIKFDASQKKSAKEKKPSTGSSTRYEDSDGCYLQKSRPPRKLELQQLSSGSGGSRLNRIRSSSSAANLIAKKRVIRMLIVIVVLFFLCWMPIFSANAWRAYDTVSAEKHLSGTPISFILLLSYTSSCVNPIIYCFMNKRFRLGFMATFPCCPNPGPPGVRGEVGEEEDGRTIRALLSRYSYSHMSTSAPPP
In words: Concentration inhibiting [3H]propionyl-CCK-8 binding to cholecystokinin type A receptor of rat pancreatic membranes. The method in brief: (§2)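 Solubilized membranes from fresh pancreas of fasted rats (CCK-A). Competition against [3H]propanoyl-CCK-8. Nonspecific binding defined with 1 μM native CCK-8 and subtracted. IC50 is the concentration inhibiting 50% of total specific binding, from log-probit analysis. Actives confirmed in duplicate experiments.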

Assay [4] addresses T2, Cholecystokinin receptor type A. Briefly: Inhibitory activity against cholecystokinin type A receptor from rat pancreas binding assay. In a few lines: as §2
The test system of assay [5] is Rattus norvegicus. In words: Suppression of food intake in rats when administered intraperitoneally. The format is functional. In a few lines:
as §1

In assay [6] the test system is Rattus norvegicus. In words: Dose required to inhibit the food intake by 50% in rats after intraperitoneal administration. The following applies: ip. The format is functional. In a few lines: as §1

*1 amine or outer side, *2 acyl side, *3 side chain or, on linkers, in order; H or OH if unused. Where a SMILES comes first, the peptide text is derived from it. Side-chain parts run from the residue outwards. [ ]: non-standard residue; d: D form. The star is where a group is joined. ξ: configuration not given here. Thz(5,5-Me2) = CC1(C)SCN[C@@H]1C(=O)O; NMeF = CN[C@@H](Cc1ccccc1)C(=O)O; NH(2-Me-phenyl) = Cc1ccccc1N*; ξF = NC(Cc1ccccc1)C(=O)O; Boc = CC(C)(C)OC(=O)*; CO = O=C([*:1])[*:2]

By ED50 is commonly meant the dose that gives a 50% effect, or the effect in half of the subjects. A low value points to greater potency. `CSCC[C@H](NC(=O)[C@H](Cc1ccc(OS(=O)(=O)O)cc1)NC(C)=O)C(=O)NCC(=O)N[C@@H](Cc1c[nH]c2ccccc12)C(=O)N[C@@H](CCSC)C(=O)N1CSC(C)(C)[C@H]1C(=O)N[C@@H](Cc1ccccc1)C(N)=O` [listing 1 of 2 here] showed a 50% effective dose (ED50) in assay [1] of 0.0044 mg/kg. Usually IC50 stands for the concentration needed to halve the response being measured. A lower IC50 goes with higher potency. In the case of `CSCC[C@H](NC(=O)[C@H](Cc1ccc(OS(=O)(=O)O)cc1)NC(C)=O)C(=O)NCC(=O)N[C@@H](Cc1c[nH]c2ccccc12)C(=O)N[C@@H](CCSC)C(=O)N1CSC(C)(C)[C@H]1C(=O)N[C@@H](Cc1ccccc1)C(N)=O` [listing 2 of 2 here], the concentration for half-maximal inhibition (IC50) worked out at 2310 nM in assay [2] and 0.05 nM in assay [3]. The compound `Cc1ccccc1NC(=O)NCCCC[C@H](NC(=O)[C@H](Cc1c[nH]c2ccccc12)NC(=O)OC(C)(C)C)C(=O)N[C@@H](CC(=O)O)C(=O)N(C)[C@@H](Cc1ccccc1)C(N)=O` (Boc-WK([CO-NH(2-Me-phenyl)])D[NMeF]-NH2) registered an IC50 in assay [4] of 0.05 nM.

Regarding `CSCC[C@H](NC(=O)[C@H](Cc1ccc(OS(=O)(=O)O)cc1)NC(C)=O)C(=O)NCC(=O)N[C@@H](Cc1c[nH]c2ccccc12)C(=O)N[C@@H](CCSC)C(=O)N1CSC(C)(C)[C@@H]1C(=O)N[C@@H](Cc1ccccc1)C(N)=O` [listing 1 of 2 here], in assay [1], the ED50 is above 0.32 mg/kg. The compound further displayed a Control in assay [5] of 66%. Take `CSCC[C@H](NC(=O)[C@H](Cc1ccc(OS(=O)(=O)O)cc1)NC(C)=O)C(=O)NCC(=O)N[C@@H](Cc1c[nH]c2ccccc12)C(=O)N[C@@H](CCSC)C(=O)N1CSC(C)(C)[C@@H]1C(=O)N[C@@H](Cc1ccccc1)C(N)=O` [listing 2 of 2 here]: the results for the IC50 in assay [2] and in assay [3] were 6160 nM and 314 nM, respectively. Consider `Cc1ccccc1NC(=O)NCCCC[C@H](NC(=O)[C@H](Cc1c[nH]c2ccccc12)NC(=O)OC(C)(C)C)C(=O)N1CSC(C)(C)[C@H]1C(=O)NC(Cc1ccccc1)C(N)=O` (stereo not given in full) (Boc-WK([CO-NH(2-Me-phenyl)])[Thz(5,5-Me2)][ξF]-NH2), for which the half-inhibitory concentration (IC50) in assay [4] was 59 nM. The ED50 in assay [6] was found to be 0.085 mg/kg.
